# High-throughput results (PubChem BioAssay)
# HMGR II inh: blocks class II HMG-CoA reductase of Enterococcus faecalis | purified E. faecalis HMGR, NADPH absorbance 340 nm kinetic | AID 1066 | 190,000 compounds, 0.41% hits | inhibition, % at 10 µM;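 active = inhibition above a set limit, the median over all tested compounds plus 3 SD, cut at about 9.5% in these data; inconclusive = no clear call, values can overlap the other calls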;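 also: enzyme runs in reverse so mevalonate oxidation gives rising NADPH absorbance; 0% = complete reaction with DMSO and 100% = background rate lacking mevalonate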
# Runt-SMMHC FRET: blocks binding of human RUNX1 Runt domain to CBFb-SMMHC | 220,000 compounds, 0.74% hits | Cerulean-Runt/Venus-CBFb-SMMHC FRET ratio 530/480, 1 h | inhibition, % at 20 µM;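 active = mean inhibition across duplicate retests at 20 µM reaching about 50%, limit read from the data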;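 also: 0% = DMSO wells and 100% = wells with excess untagged CBFb-SMMHC; inhibitors lower the FRET ratio by blocking Runt binding to CBFb-SMMHC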
# Runt-CBFb FRET: blocks binding of human RUNX1 Runt domain to CBFb | Q01196+Q13951 | Cerulean-Runt/Venus-CBFb FRET ratio 530/480, 1 h | inhibition, % at 20 µM | 220,000 compounds, 0.46% hits;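 active = inhibition over about 50% at 20 µM in the single-dose screen, limit read from the data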;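 also: 0% = DMSO wells and 100% = excess unlabeled CBFb competitor control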
#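 Assay system: Cerulean-tagged RUNX1 Runt domain (FRET donor) fusion protein / Amount: 100 nM each of Venus-CBFb and Cerulean-Runt domain / Medium: Tris buffer pH 7.5 with salts and BSA / Also added: Venus-CBFb 100 nM / Schedule: 1 h complex formation plus 1 h compound treatment, room temperature / Signal: FRET fluorescence / Read-out: loss of energy transfer signal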
# Wee1 degr inh: inhibitors of human Wee1 degradation. P30291. HeLa Luc-Wee1K328M stability, luciferase luminescence; 100% = proteasome inhibitor MG132 effect. reporter increase, % at 5 µM. 220,000 compounds, 1.2% hits. AID 1321;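 active = activation above the mean of all tested compounds plus 3 SD, set per screening run, cut at about 8.8% in these data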;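 also: cells exposed to compound for 20 h before luminescence read; 0% = DMSO alone and 100% = MG132 at 30 µM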
# Target sequence (P30291 whole entry K328M): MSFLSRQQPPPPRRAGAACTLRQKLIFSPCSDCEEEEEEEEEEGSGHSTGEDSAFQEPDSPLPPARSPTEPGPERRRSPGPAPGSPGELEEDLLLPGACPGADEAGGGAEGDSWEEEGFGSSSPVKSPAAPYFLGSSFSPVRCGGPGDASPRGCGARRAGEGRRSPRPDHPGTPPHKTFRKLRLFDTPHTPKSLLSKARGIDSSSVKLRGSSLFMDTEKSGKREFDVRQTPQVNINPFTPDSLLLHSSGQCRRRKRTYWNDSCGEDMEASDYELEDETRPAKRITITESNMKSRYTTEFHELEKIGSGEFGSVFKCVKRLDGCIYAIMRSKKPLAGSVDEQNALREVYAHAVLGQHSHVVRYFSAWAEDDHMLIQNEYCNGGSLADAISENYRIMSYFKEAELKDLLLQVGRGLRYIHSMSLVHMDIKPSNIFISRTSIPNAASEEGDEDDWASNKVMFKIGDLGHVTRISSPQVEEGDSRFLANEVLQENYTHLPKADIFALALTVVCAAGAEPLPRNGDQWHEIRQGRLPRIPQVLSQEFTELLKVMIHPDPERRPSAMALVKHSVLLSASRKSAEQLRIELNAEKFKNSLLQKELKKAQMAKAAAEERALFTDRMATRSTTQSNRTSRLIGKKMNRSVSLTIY
# PHOSPHO1 block: inhibitors of human PHOSPHO1 phosphatase; recombinant PHOSPHO1, absorbance phosphatase assay; AID 1565; Q8TCT1; inhibition, % at 13.3 µM; 290,000 compounds, 1.1% hits; in the data active = inhibition above about 60%
# RanGTP-Impb inh: disruptors of Ran-importin-beta complex formation – biochemical, FRET, CFP-Ran, YFP-importin-beta, homogeneous, primary screen; 300,000 compounds, 1.1% hits; inhibition, % (no concentration beside the values); AID 2216; cell-free CFP-Ran/YFP-importin-beta FRET ratio;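 active = more than half of the replicate wells show a fall in the fluorescence ratio signal beyond about 16%, limit read from the data, passing the limit was not always enough; inconclusive = exactly half of the replicate wells pass the set limit; inactive = fewer than half of replicates pass the limit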;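 also: 0% = DMSO wells and 100% = Ran loaded with GDP instead of GTP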
# Numbers without * were called inactive; ? = inconclusive; · = not tested or not shown. A selection: hits, their analogues and other compounds. The true share with any hit is near 3.4%.
SMILES,HMGR II inh,Runt-SMMHC FRET,Runt-CBFb FRET,Wee1 degr inh,PHOSPHO1 block,RanGTP-Impb inh
O=C(CSc1nnc(-c2ccccn2)n1Cc1ccco1)c1ccc(Cl)cc1,-1,11,18,-1,80*,2
O=C(COc1ccc(S(=O)(=O)N2CCOCC2)cc1)N1CCN(c2ccccc2)CC1,·,·,·,·,68*,0
COc1ccc(CCNC(=O)c2ccc3c(=O)n(Cc4ccco4)c(=S)[nH]c3c2)cc1OC,-2,-12,7,0,-59,-1
O=C1C(=O)N(C2CCS(=O)(=O)C2)C(c2cccc(O)c2)/C1=C(/O)c1ccc(Cl)cc1 (stereo unspecified),·,·,·,·,29,-4
CCOC(=O)c1c(NC(=S)Nc2ccc(Cl)cc2)sc2c1CCN(C)C2,4,164*,98*,-1,-13,·
COc1ccc2c(c1)NC(c1cc(Cl)cc(Cl)c1O)c1cccn1-2 (stereo unspecified),2,-6,13,0,31,·
CC(C)c1ccc(N(CC(=O)NCCSCc2ccco2)S(C)(=O)=O)cc1,-1,1,-3,0,32,0
CCOC(=O)c1ccc2c(c1)[n+](CC)c(C)n2-c1ccccc1,-7,12,-12,-4,-1,0
CCOC(=O)c1c(N)sc2c1CCC(CC)C2 (stereo unspecified),-5,-2,7,0,51,-1
CCc1ccc(Nc2nc(N)nc(CSc3nc4ccccc4s3)n2)cc1,-2,-3,-4,-3,-1,3
COc1cc(NC(=O)COC(=O)CC(C)(C)C)c(C)cc1[N+](=O)[O-],-1,2,0,6,7,-6
Cc1ccc(C(=O)/C=C\NCc2ccccc2)cc1,-4,-6,0,1,-6,-1
CCOc1ccc2nc(NC(=S)N(C)C)sc2c1,2,24,47,7,91*,-5
Cc1cc2c(c(=O)n1Cc1cccnc1)C(c1cccs1)C(C#N)=C(N)O2 (stereo unspecified),-2,0,3,2,20,5
O=C(/C=C/c1ccco1)Nc1cccc(C(=O)Nc2ccccc2C(=O)O)c1,·,6,14,11*,19,-1
CCC(=O)Nc1ccc(-c2nnc(SCC(=O)Nc3nccs3)n2C)cc1,-1,7,4,2,103*,-2
S=c1[nH]nc(-c2ccncc2)n1/N=C/c1cn(-c2ccccc2)nc1-c1ccccc1,·,10,6,-1,90*,-5
CCOC(=O)N1CCN(c2nc3ccccn3c(=O)c2C=O)CC1,·,·,·,·,-19,3
CCOc1ccc(/C(O)=C2/C(=O)C(=O)N(CCCn3ccnc3)C2c2cccs2)cc1Cl (stereo unspecified),-4,-2,-3,10*,22,0
Cc1cc2nc(-c3ccccn3)c(-c3ccccn3)nc2cc1C,·,1,-2,9.3*,36,5
CC(=O)Nc1nn(C)c2nc3ccc(C)cc3cc12,·,·,·,·,·,8
O=c1cc(-c2ccc(O)cc2)oc2cc(O)c(C3OC(CO)C(O)C(O)C3O)c(O)c12 (stereo unspecified),-1,87*,38,0,44,7
CCOc1ccc(C2N(c3ccc(F)cc3)C(=O)C3CCCN32)cc1OC (stereo unspecified),-2,0,1,-2,-1,21*
COc1cc2c(cc1OC)CN(C1CCCN(Cc3cc(Cl)ccc3O)C1)CC2 (stereo unspecified),·,·,·,·,-2,5
CCn1c(C)cc2c(c1=O)C(c1ccccc1Br)C(C#N)=C(N)O2 (stereo unspecified),0,9,4,6,-6,48*
SMILES,HMGR II inh,Runt-SMMHC FRET,Runt-CBFb FRET,Wee1 degr inh,PHOSPHO1 block,RanGTP-Impb inh
CC(C)c1nn2c(N)c(/C=C3\C=Nc4ccccc43)c(=O)nc2s1,·,17,2,2,36,?
Nc1nonc1-n1nncc1-c1ccccc1,11*,1,-4,1,8,1
CCOC(=O)c1cnc(SCC(=O)Nc2sc(C)c(C)c2C#N)nc1N,2,-1,1,5,92*,1
S=c1[nH]nc(Nc2ccccc2Cl)s1,-2,40,29,0,68*,-4
CCc1ccc(CNCCNCC(C)O)cc1 (stereo unspecified),-4,0,4,3,2,7
Cc1ccc(CNC(=O)C2CCC(CNc3nc(=S)[nH]c4ccccc34)CC2)cc1 (stereo unspecified),-2,-3,-4,0,32,27*
CCC(=O)NC(NC(=S)Nc1cccc2cccnc12)C(Cl)(Cl)Cl (stereo unspecified),-1,-1,13,9.8*,-4,-1
O=C(Nc1nnc(COc2ccc(Cl)cc2)s1)c1ccco1,-5,11,45,9.8*,-104,3
COc1ccc(C(=O)CSc2n[nH]c(=O)[nH]c2=O)cc1,-7,2,3,-2,20,4
Cc1ccc(CC(=O)Nc2nccs2)cc1C,·,·,·,·,40,6
COc1cccc(CN(CC(=O)NC2CCCC2)C(=O)c2csnn2)c1,·,·,·,·,2,2
Oc1ccc2oc3c(c2c1C=NCc1ccncc1)CCCC3,·,-15,-21,25*,0,-1
Cc1ccc(C(=O)Nc2ccc(C(=O)N3CCCCC3)cc2)o1,·,·,·,·,24,?
Cn1nnnc1NCc1c(F)cccc1Cl,-1,-6,0,10*,34,0
COc1c2ccc(C(=O)NCCCCc3ccccc3)cc2nn1C,5,0,2,1,27,-1
COCCCNC(=O)c1cc2c(=O)n3cc(C)ccc3nc2nc1NCC1CCCO1 (stereo unspecified),4,60*,19,-3,-4,173*
Cc1nc(N/N=C/c2ccc(Br)cc2)cc(N2CCOCC2)n1,·,·,·,·,20,3
COc1ccc(N2CCN(C(=O)c3ccc(NS(=O)(=O)c4cccs4)cc3)CC2)cc1,-3,1,0,9.0*,5,3
COc1ccccc1C(=O)CSc1n[nH]c(N)n1,-4,-6,0,-1,80*,4
Cn1cccc1Cc1nnc(SCC(=O)N2CCCCCC2)n1-c1ccc(F)cc1,-7,-3,0,2,3,0
Cc1cc(N)c(NC2=CC(=O)CC(C)(C)C2)cc1C,2,-12,0,-2,32,22*
CN(C)S(=O)(=O)c1cccc(NC(=S)N/N=C/c2cccc(O)c2)c1,-3,2,3,-1,-32,-2
COc1cccc(NC(=O)[C@H](C)NC(=O)N2CCn3c2nc2ccccc23)c1,·,·,·,·,65*,0
Cc1cc(Oc2nnnn2-c2ccccc2)ccc1Cl,1,-1,2,-1,-5,1
CCCn1c(C)cc(C(=O)CN2C(=O)c3cccc(N)c3C2=O)c1C,-5,57*,19,1,-4,·
